Screening results: PubChem, several laboratories
An excerpt weighted towards active compounds, which were near 5.3% of everything screened.
Mdm2 MdmX PPI – inhibitors of human Mdm2/MdmX interaction | O15151+Q00987 | inhibition, % at 8 µM | AID 485346 | 330,000 compounds, 3% hits | SaOS-2 split-luciferase Mdm2/MdmX complementation, luminescence;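 active = inhibition of at least 50% at 8 µM in the primary screen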
Target sequence (O15151 whole entry, looked up): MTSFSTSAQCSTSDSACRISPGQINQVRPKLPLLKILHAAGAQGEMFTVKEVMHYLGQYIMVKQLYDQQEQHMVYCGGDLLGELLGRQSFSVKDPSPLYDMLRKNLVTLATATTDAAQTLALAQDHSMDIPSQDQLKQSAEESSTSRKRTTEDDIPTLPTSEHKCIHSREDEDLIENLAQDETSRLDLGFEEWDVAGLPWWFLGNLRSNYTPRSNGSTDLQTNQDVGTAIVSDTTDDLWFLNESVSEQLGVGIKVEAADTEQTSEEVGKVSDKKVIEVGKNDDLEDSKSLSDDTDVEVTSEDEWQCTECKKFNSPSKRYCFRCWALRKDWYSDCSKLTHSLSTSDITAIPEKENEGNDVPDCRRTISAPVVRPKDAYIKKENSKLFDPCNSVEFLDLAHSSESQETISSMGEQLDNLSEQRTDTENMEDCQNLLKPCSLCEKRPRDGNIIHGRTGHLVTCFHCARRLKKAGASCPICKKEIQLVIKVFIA
Target sequence (Q00987 whole entry, looked up): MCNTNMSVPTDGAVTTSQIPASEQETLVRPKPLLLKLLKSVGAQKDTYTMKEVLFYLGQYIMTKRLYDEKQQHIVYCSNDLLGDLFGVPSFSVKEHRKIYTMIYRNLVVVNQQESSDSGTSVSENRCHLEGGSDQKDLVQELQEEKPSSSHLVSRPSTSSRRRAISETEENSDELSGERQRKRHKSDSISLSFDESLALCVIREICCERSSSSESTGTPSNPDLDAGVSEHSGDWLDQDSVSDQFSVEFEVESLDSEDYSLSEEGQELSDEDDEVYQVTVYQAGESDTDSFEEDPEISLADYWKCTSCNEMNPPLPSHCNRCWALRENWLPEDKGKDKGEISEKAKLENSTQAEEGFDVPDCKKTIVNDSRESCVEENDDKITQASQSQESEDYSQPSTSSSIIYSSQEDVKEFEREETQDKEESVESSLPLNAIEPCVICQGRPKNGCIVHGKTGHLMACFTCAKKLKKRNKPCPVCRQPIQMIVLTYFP
CSC inhib – blocks cancer stem cells; cancer stem cell-like cells viability, luminescence; inhibition, % at 7.5 µM; 300,000 compounds, 1.1% hits; AID 2717; in the data active = inhibition above about 75%; inconclusive = no clear call, values can overlap the other calls; tested in HMLE shEcad cells
T cruzi repl – blocks replication of Trypanosoma cruzi; 300,000 compounds, 1.4% hits; T. cruzi beta-gal in NIH3T3, luminescence, 90 h; inhibition, % (no concentration beside the values); AID 1885;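 active = mean inhibition across valid replicates above about 55%, limit read from the data; inconclusive = mean below that limit but half or more replicates reach it; inactive = mean below it, under half of replicates reach it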;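 note: signal also drops with host cell toxicity which is not excluded here; 0% = plate median of DMSO wells and 100% = zero luminescence signal; higher percent means less beta-gal luminescence so fewer parasites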
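System: Mouse NIH/3T3 fibroblasts infected with β-gal-expressing T. cruzi Tulahuen C4 | Quantity: NIH/3T3 cells, 5,000 per well | Reagent: 5000 reporter trypomastigotes per well | Dosing: Compound pinned at 50 nL/well, DMSO | Schedule: 3 h host attachment, then at least 90 h co-culture | Detection: GalScreen luminescence, 60 min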
Calb FLC – C. albicans growth modulation with fluconazole | C. albicans CaCi-2 (fluconazole-resistant clinical isolate) + fluconazole, Alamar Blue growth, 48 h | growth inhibition, % (no concentration beside the values) | 300,000 compounds, 0.57% hits | AID 1979;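 active = growth inhibition above about 58% in most replicates, limit read from the data, passing the limit was not always enough; inconclusive = exactly half the replicates above a set limit; inactive = most replicates below a set limit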;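 note: all wells also contain fluconazole at 8 µg/ml as a sub-toxic cotreatment; 0% = median of DMSO wells and 100% = median of geldanamycin control wells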
Beta apoptosis – blocks beta cell apoptosis | protection from apoptosis, % (test concentration not listed) | AID 435005 | INS-1E cytokine-induced death, ATP luminescence, 48 h; percent of positive-control rescue, neutral wells zero | 300,000 compounds, 0.8% hits;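 active = Every replicate reaches about 75%, or at least half do and their mean reaches it too, limit read from the data; inconclusive = At least half of replicates reach the limit but their mean does not; inactive = Under half of replicates reach the limit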;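 note: 0% = cytokine-treated negative control wells and 100% = positive control rescue; higher means more ATP so stronger rescue from cytokine killing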
NLRP3 yeast inh – NALP3 inhibition in yeast | Yeast reconstituted NLRP3/ASC/caspase-1, beta-gal luminescence, 24 h | inhibition, % at 10 µM | 330,000 compounds, 0.39% hits;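 active = inhibition of 50% or more; inactive = inhibition below 50%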;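 note: plate controls were induced DMSO wells for no effect and uninduced yeast grown without galactose for full effect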
* = called active by the depositor; ? = inconclusive; / = no result shown.

SMILES | Mdm2 MdmX PPI | CSC inhib | T cruzi repl | Calb FLC | Beta apoptosis | NLRP3 yeast inh
O=C1c2ccccc2NC(c2cn[nH]c2-c2ccc(Cl)cc2)N1O (configuration not stated) | 24 | 6 | -14 | 91* | -6 | 17
CC1CN(C(=O)c2ccc(COc3ccccc3Cl)o2)CC(C)O1 (configuration not stated) | -3 | / | 16 | 8 | -1 | 15
C[C@@H](CN1C2=NC[C@H](Cc3ccccc3)N2C[C@H]1Cc1ccc(O)cc1)NC(=O)CCC1CCCCC1 | 46 | -6 | 9 | 0 | 4 | 3
CCOC(=O)C1=C(C)NC(C)=C(C(=O)OC)C1c1cccc([N+](=O)[O-])c1 (configuration not stated) | 30 | 6 | 21 | / | -6 | -5
O=C(NC1CCCCC1)C(c1ccccn1)N(C(=O)Cc1cccs1)c1ccc(Cl)cc1 (configuration not stated) | -15 | -5 | 14 | 1 | 4 | 0
O=[N+]([O-])c1ccc(Sc2nnnn2-c2ccccc2)c(Cl)c1 | 49 | 64 | 42 | -18 | 24 | 6
CCOC(=O)c1[nH]c(COC(=O)c2ccccc2NC(=O)c2ccco2)c(C(=O)OCC)c1C | -33 | 2 | 22 | -28 | 6 | 20
O=C(c1ccc(-c2ccccc2)cc1)C1CCCN(C(=O)c2ccncc2)C1 (configuration not stated) | 5 | 22 | 28 | -10 | / | -2
Fc1ccc(-c2nnc(Cc3ccc(Cl)cc3)o2)cc1 | -29 | -4 | 2 | 0 | -10 | 26
CCOC(=O)/C=C/COc1ccccc1[N+](=O)[O-] | 3 | -8 | -11 | -8 | -6 | 16
Cc1nc([N+](=O)[O-])c(SCC(N)=O)n1Cc1ccccc1 | -6 | -6 | -11 | -7 | -5 | 15
CS(=O)(=O)c1cccc(NC(=O)c2ccc(Cl)c(Cl)c2)c1 | 20 | -16 | 58* | 4 | -5 | -9
CCOC(=O)c1cnc(-n2nc(C)cc2C)nc1NCc1ccc2c(c1)OCO2 | 32 | -4 | 70* | 38 | 43 | 10
Cc1ccccc1-c1ncc(CN2CCN(C3CCCC3)C(CCO)C2)cn1 (configuration not stated) | -12 | 5 | 7 | -3 | -1 | 20
Cc1[nH]cc(Br)c(=O)c1Oc1ncc(C(F)(F)F)cc1Cl | 7 | 4 | -11 | 23 | -5 | 11
C=CCOc1cccc(/C=C2\C(=O)N(Cc3ccc(C)cc3)C(C)=C2C(=O)OC)c1 | -24 | 85* | 9 | 2 | 12 | 1
c1ccc(-c2nc3nonc3nc2-c2ccccc2)cc1 | 49 | 6 | 2 | 65 | 135* | -43
Cc1cccc(N2C(=S)N=C(Nc3c(C)cccc3C)C23CCOC(C)(C)C3)c1 (configuration not stated) | 18 | -11 | 7 | 1 | 82* | 4
Cc1c(NC(=S)/C=C2\N(C)c3ccccc3C2(C)C)c(=O)n(-c2ccccc2)n1C | 0 | -5 | -4 | 23 | 37 | -5
O=C(N=Nc1c(O)n(Cc2ccccc2)c2ccccc12)c1cc2ccccc2cc1O | / | 48 | 1 | -7 | 84* | /
CCOc1ccc(CN2CCN(Cc3cccn3-c3cccnc3)CC2CCO)cc1 (configuration not stated) | 5 | -18 | 60* | -11 | -6 | 11
Cc1nnsc1C(=O)NC1CCCc2c1cnn2-c1ccc(C(C)(C)C)cc1 (configuration not stated) | 23 | 31 | 56* | 2 | 75* | 1
O=[N+]([O-])c1ccc(O)c(/C=N/Nc2ccccn2)c1 | / | 118* | 51 | -6 | 105* | /
CN1CCN(c2ccc(NC(=S)NC(=O)c3cccc4c(Cl)cccc34)cc2)CC1 | 30 | -8 | 17 | ? | 12 | 41
COc1ccc(NC(=O)c2cc(-c3cccnc3)nc3c(C)c(C)ccc23)c(OC)c1 | -28 | 2 | 56* | 15 | 11 | 3
SMILES | Mdm2 MdmX PPI | CSC inhib | T cruzi repl | Calb FLC | Beta apoptosis | NLRP3 yeast inh
O=C1NN(c2ccc(F)cc2)C(=O)/C1=C/c1cccs1 | -4 | -4 | 1 | 101* | -1 | 23
COCCNC(=O)C1CCC(CNS(=O)(=O)c2c(C)cc(C)cc2C)CC1 (configuration not stated) | 5 | -13 | -1 | -8 | -11 | 9
CCN(CC)CCCNC(=S)N1CCN(c2nc(-c3ccccc3)cs2)CC1 | 15 | 79* | 19 | -7 | / | 14
O=C1CCCC2=C1C(c1cccs1)n1nc(SCc3ccccc3F)nc1N2 (configuration not stated) | 29 | -2 | 19 | -6 | 2 | 7
CC/C(=N\OC(=O)c1ccc(OC(C)C)cc1)c1ccc(C)cc1 | 31 | / | -2 | 1 | -6 | 6
CC(c1ccccc1)N(CCC(c1ccccc1)C1CCOC(C)(C)C1)C(=O)c1ccco1 (configuration not stated) | 31 | 42 | 18 | 2 | -7 | 10
COC(=O)c1oc2ccccc2c1NC(=O)c1ccccc1O | -5 | / | 6 | 7 | 4 | 42
CCOC(=O)c1oc2ccc(CNC3CCCCC3)c(Cl)c2c1C | 26 | / | 74* | -38 | / | 27
COc1ccc(C/C(N)=N/OC(=O)c2ccc(Cl)cc2)cc1 | 8 | 9 | 16 | -6 | -2 | 21
CN(C(=O)COC(=O)c1ccc2c(=O)n3c(nc2c1)CCC3)c1ccccc1 | 14 | -14 | -13 | -3 | 0 | 4
Cn1nc(C(C)(C)C)c([N+](=O)[O-])c1C(=O)Nc1ccccc1 | -8 | -5 | 7 | ? | 4 | 21
Cc1ccc(CNC(=O)CCC2CCCN(Cc3ccc4cccc(F)c4n3)C2)o1 (configuration not stated) | 7 | 11 | 61* | 3 | -8 | -3
CCOC(=O)N/N=C\c1ccc([N+](=O)[O-])o1 | 10 | 2 | 75* | 22 | -9 | 0
O=C(CN1CCC(C(=O)c2cccc(F)c2)CC1)NCc1cccs1 | -10 | 8 | 10 | 7 | -7 | 10
COc1ccc(C)cc1NC(=O)CSc1nnc(COc2ccc(Cl)cc2)n1Cc1ccco1 | 29 | 79* | 17 | -5 | 4 | 7
CCC(C(=O)OCC(=O)Nc1ccc(OC)cc1OC)c1ccccc1 (configuration not stated) | 1 | 6 | -15 | 20 | -4 | 8
O=C(NCC(c1cccnc1)N1CCN(c2ccc(F)cc2)CC1)c1ccc(F)cc1 (configuration not stated) | -10 | -7 | 60* | 9 | 2 | 2
CCc1ccccc1N(C(=O)CNC(=O)c1ccco1)C(C(=O)NC1CCCC1)c1cccnc1 (configuration not stated) | 5 | / | 5 | 9 | 1 | 11
Cc1c(C(=O)NC(C)c2ccccc2)c(-c2ccccc2)nn1-c1ccccc1 (configuration not stated) | 34 | -9 | / | / | -3 | 4
CCOc1ccc(N/C(=N/c2nc(C)cc(C)n2)NC(C)=O)cc1 | -4 | 0 | -4 | -3 | -5 | 17
O=C(CCC1CCCN(Cc2ccc3c(c2)CCO3)C1)NCc1ccc(F)c(F)c1 (configuration not stated) | 9 | -2 | 63* | 7 | 4 | 11
Nc1c(-c2ccccc2)c(CSc2nc3ccccc3[nH]2)nn1-c1ccc(Cl)cc1 | / | 37 | 64* | 3 | 7 | /
CCOc1ccc(S(=O)(=O)NCc2ccncc2)cc1 | 6 | 22 | -65 | 11 | 116* | -4
